Measurements collected from several papers.
Target: Cytochrome P450 3A4 (CYP3A4, Homo sapiens, UniProt P08684)
Effect on: enzyme activity
Mode: inhibitor

With COc1cc2c(c(OC)c1OC)-c1c(cc3c(c1OC)OCO3)C[C@H](C)[C@](C)(O)[C@H]2OC(=O)c1ccccc1 the IC50 was 0.14 µM (15 min, pH 7.4).
Nc1nc(N)c2nc(C(=O)NCc3cccc(C(F)(F)F)c3)cnc2n1 gave an IC50 of 13.8 µM (luciferase).
CCc1cc(/C(C)=N/OCc2ccc(C3CCCCC3)c(C(F)(F)F)c2)ccc1CN1CC(C(=O)O)C1 has an IC50 of 0.6 µM (human, liver microsomes; 20 min, testosterone probe).
For COC(=O)C1CCN(C(=O)c2ccc(SCc3cnc4nc(N)nc(N)c4n3)nc2)CC1, the IC50 was 11.7 µM (luciferase).
With O=C(NCCN1CCCC1)c1cc(-c2ccc(CN3CCOCC3)cc2)nc2ccc(F)cc12 the IC50 was over 100 µM (human, liver microsomes; midazolam probe).
CCCCC1=NC2(CCCC2)C(=O)N1Cc1ccc(-c2ccccc2S(=O)(=O)Nc2noc(C)c2C)c(COCC)c1 gave a Ki of 6.33 µM.
COc1ccn2c(Nc3ccccc3F)c(-c3ccncn3)nc2c1 has an IC50 of 0.27 µM.
For CC1=CC(=O)C(C(C)C)=CC1=O, the IC50 was 1.2 µM (fluorescence; pH 7.4).
With COc1ccc2c(Cc3ccccc3F)c3n(c(=O)c2c1OC)CCc1cc2c(cc1-3)OCO2 the IC50 was 2.7 µM.
For Nc1nc(N)c2nc(CNc3ccc(C(=O)c4ccccc4)cc3)cnc2n1, the IC50 was 43.7 µM (luciferase).
For Cc1ccc2nc(-c3ccccc3)c(CNc3ccc(F)cc3)n2c1, the IC50 was 0.27 µM.
The IC50 of COc1ccc2c(Cc3ccccc3F)c3[n+](cc2c1OC)CCc1cc2c(cc1-3)OCO2 is reported as 0.8 µM.
